This is an account of results in ChEMBL document CHEMBL1268911, “Novel agonists and antagonists for human protease activated receptor 2” (J Med Chem, 2010).

Activity calls are given as the source filed them. The calls are words filed in the database; no cut-off is given here.

For the first assay, the target named is Proteinase-activated receptor 2 (Homo sapiens) (UniProt P55085). Description: Antagonist activity at PAR2 receptor in human HT-29 cells assessed as inhibition of intracellular calcium release at 5 uM relative to SLIGRLI-NH2. Type of assay: functional, cell-based. Also on record: scale not given: the % may be the effect or the level left.
Conditions: not given
The procedure, abridged: (§1)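 Single-point inhibition in Fluo-3-loaded HT29 cells. Antagonist was given at 5 or 50 μM before 2.5 μM SLIGRLI-NH2. Calcium efflux was read as fluorescence and expressed as percent inhibition, with 100% meaning complete block.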
For the molecule `CC[C@H](C)[C@H](NC(=O)[C@H](CC1CCCCC1)NC(=O)c1ccno1)C(=O)Nc1cccc2ccccc12`, the Activity was determined as 40%.

Turning to `CC[C@H](C)[C@H](NC(=O)[C@H](CC1CCCCC1)NC(=O)c1ccno1)C(=O)N1CCC2(CCc3ccccc32)CC1`, the Activity stood at 40%.

As for `CC[C@H](C)[C@H](NC(=O)[C@H](CC1CCCCC1)NC(=O)c1ccno1)C(=O)N1CCN(c2ccccc2)CC1`, the Activity came out at 40%.

On to `CC[C@H](C)[C@H](NC(=O)[C@H](CC1CCCCC1)NC(=O)c1ccno1)C(=O)N1CCc2ccccc2C1`, for which the Activity was 40%.

`CC[C@H](C)[C@H](NC(=O)[C@H](CC1CCCCC1)NC(=O)c1ccno1)C(=O)N1CCN(c2ccccc2C)CC1`: the Activity is 40%.

With `CC[C@H](C)[C@H](NC(=O)[C@H](CC1CCCCC1)NC(=O)c1ccno1)C(=O)Nc1ccccc1-c1ccccc1`, the Activity stood at 40%.

For another assay the target is unchanged. Description: Antagonist activity at PAR2 receptor in human HT-29 cells assessed as inhibition of intracellular calcium release at 50 uM relative to SLIGRLI-NH2. Type of assay: functional, cell-based.
Conditions: not given
The gist of the method:
as §1
In general terms: Calcium flux is commonly read through the fluorescence of an indicator in the cells.
Regarding `CC[C@H](C)[C@H](NC(=O)[C@H](CC1CCCCC1)NC(=O)c1ccno1)C(=O)N1CCC2(CCc3ccccc32)CC1`, the inhibition result is “Active”.

For a further assay the target is unchanged. The assay is described as follows: Agonist activity at PAR2 receptor in human HT-29 cells assessed as induction of intracellular calcium release at 50 uM relative to […].
Conditions: not given
The format is functional, cell-based. The gist of the method: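 HT29 cells loaded with Fluo-3 AM in HBSS/HEPES/probenecid, pH 7.4. Compounds were tested at one concentration, 50 μM, and Ca2+ release (ex 495/em 520 nm, 60 s read) was expressed relative to 2-furoyl-LIGRLI-NH2 at the same concentration.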
Consider `CC(C)C[C@H](NC(=O)c1ccco1)C(=O)N[C@@H](CC1CCCCC1)C(N)=O`, for which the Activity was 43%.

Consider `CC[C@H](C)[C@H](NC(=O)[C@@H](NC(=O)c1ccco1)C1CCCCC1)C(N)=O`, for which the Activity was 12%.

With `CC[C@H](C)[C@H](NC(=O)[C@H](CC1CCCCC1)NC(=O)c1ccco1)C(N)=O`, the Activity is 58%.

In the case of `CC(C)C[C@H](NC(=O)c1ccco1)C(=O)N[C@@H](Cc1ccc(F)cc1)C(N)=O`, the Activity stood at 19%.

With `CC[C@H](C)[C@H](NC(=O)[C@H](CC(C)C)NC(=O)c1ccco1)C(N)=O`, the Activity was determined as 38%.

For `CC[C@H](C)[C@H](NC(=O)[C@H](Cc1ccccc1)NC(=O)c1ccco1)C(N)=O`, the Activity turned out to be 67%.

On to `CC(C)C[C@H](NC(=O)c1ccco1)C(=O)N[C@@H](Cc1ccccc1)C(N)=O`, for which the Activity was determined as 22%.

The target of the next assay is T1, Proteinase-activated receptor 2 (Homo sapiens, UniProt P55085).
T1 sequence (P55085 whole entry): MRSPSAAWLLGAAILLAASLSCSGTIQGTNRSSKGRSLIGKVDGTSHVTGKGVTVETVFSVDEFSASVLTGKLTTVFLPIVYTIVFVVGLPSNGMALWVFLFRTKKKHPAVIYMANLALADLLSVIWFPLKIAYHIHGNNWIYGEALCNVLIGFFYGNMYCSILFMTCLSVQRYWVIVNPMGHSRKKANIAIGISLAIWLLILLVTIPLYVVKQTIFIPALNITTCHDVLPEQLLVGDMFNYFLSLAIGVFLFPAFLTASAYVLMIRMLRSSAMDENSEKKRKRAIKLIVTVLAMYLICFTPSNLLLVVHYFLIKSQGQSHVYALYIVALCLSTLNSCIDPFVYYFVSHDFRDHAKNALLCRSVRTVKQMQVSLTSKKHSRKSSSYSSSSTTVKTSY
Description: Antagonist activity at PAR2 receptor in human HT-29 cells assessed as inhibition of intracellular calcium release. The format is functional, cell-based. To be noted: read-out: IC50.
Regarding `CC[C@H](C)[C@H](NC(=O)[C@H](CC1CCCCC1)NC(=O)c1ccno1)C(=O)Nc1ccc(CC(=O)N2CCOCC2)cc1`, the IC50 came to 57 µM.

Still in this assay, the particulars now being: read-out: pIC50 (converted).
Turning to `CC[C@H](C)[C@H](NC(=O)[C@H](CC1CCCCC1)NC(=O)c1ccno1)C(=O)N1CCC2(CCc3ccccc32)CC1`, the IC50 was 7.94 µM.

The target in another assay is T1, Proteinase-activated receptor 2. Description: Agonist activity at PAR2 receptor in human HT-29 cells assessed as induction of intracellular calcium release. Type of assay: functional, cell-based.
Conditions: not given
Regarding `CC[C@H](C)[C@H](NC(=O)[C@H](CC1CCCCC1)NC(=O)c1ccno1)C(=O)NC1CCN([C@@H](CC(C)C)C(=O)N2CCC(CN)CC2)C1=O` (stereo partly specified), the EC50 (commonly the concentration at which the effect is half-maximal) came out at 13.5 µM.

Consider `CC[C@H](C)[C@H](NC(=O)[C@H](CC1CCCCC1)NC(=O)c1ccno1)C(=O)Nc1ccc(C(=O)N2CCC(CN)CC2)cc1`, for which the EC50 is above 50 µM.

Turning to `CC[C@H](C)[C@H](NC(=O)[C@H](CC1CCCCC1)NC(=O)c1ccno1)C(=O)N1CCCC(C(=O)N2CCC(CN)CC2)C1` (stereo partly specified), the EC50 is 17.1 µM.

With `CC[C@H](C)[C@H](NC(=O)[C@H](CC1CCCCC1)NC(=O)c1ccno1)C(=O)Nc1cccc(C(=O)N2CCC(CN)CC2)c1`, the EC50 amounted to 2.2 µM.

For `CC[C@H](C)[C@H](NC(=O)[C@H](CC1CCCCC1)NC(=O)c1ccno1)C(=O)N1CCCCC1C(=O)N1CCC(CN)CC1` (stereo partly specified), the EC50 stood at 7.1 µM.

In the case of `CC[C@H](C)[C@H](NC(=O)[C@H](CC1CCCCC1)NC(=O)c1ccno1)C(=O)N1CCC(C(=O)N2CCC(CN)CC2)CC1`, the EC50 was 13.7 µM.

Turning to `CC[C@H](C)[C@H](NC(=O)[C@H](CC1CCCCC1)NC(=O)c1ccno1)C(=O)NCc1ccc(C(=O)N2CCC(CN)CC2)cc1`, the EC50 stood at 1.1 µM.

Still in this assay, the particulars now being: ht-29.
With `CC[C@H](C)[C@H](NC(=O)[C@H](CC1CCCCC1)NC(=O)c1ccno1)C(=O)N[C@H]1CCC2SC[C@@H](C(=O)N3CCC(CN)CC3)N2C1=O` (stereo partly specified), the EC50 was 6.1 µM.

The target in another assay is T2, Proteinase-activated receptor 1 (Homo sapiens) (UniProt P25116).
T2 sequence (whole entry): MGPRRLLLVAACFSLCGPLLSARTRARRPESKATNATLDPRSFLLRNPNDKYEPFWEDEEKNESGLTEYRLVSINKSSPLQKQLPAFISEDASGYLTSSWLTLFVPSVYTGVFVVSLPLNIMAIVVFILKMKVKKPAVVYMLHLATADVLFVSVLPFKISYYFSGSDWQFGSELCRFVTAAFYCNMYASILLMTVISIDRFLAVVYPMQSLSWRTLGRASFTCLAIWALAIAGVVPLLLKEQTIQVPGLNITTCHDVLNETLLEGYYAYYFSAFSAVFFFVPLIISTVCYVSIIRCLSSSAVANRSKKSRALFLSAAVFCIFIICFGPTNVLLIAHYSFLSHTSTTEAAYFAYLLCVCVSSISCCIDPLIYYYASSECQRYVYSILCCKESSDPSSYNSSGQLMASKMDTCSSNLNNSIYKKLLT
The assay is described as follows: Agonist activity at human PAR1 receptor in HEK293 cells relative to TFLLR-NH2. The format is functional, cell-based.
Conditions: not given
Take `CC[C@H](C)[C@H](NC(=O)[C@H](Cc1ccccc1)NC(=O)c1ccco1)C(N)=O`: the outcome was Active.

A further assay has as its target T1, Proteinase-activated receptor 2. The assay is described as follows: Agonist activity at human PAR2 receptor in HEK293 cells assessed as induction of intracellular calcium release. The format is functional, cell-based.
Conditions: not given
As to `CC[C@H](C)[C@H](NC(=O)[C@H](CC1CCCCC1)NC(=O)c1ccco1)C(N)=O`, the EC50 was above 50 µM.

For the molecule `CC[C@H](C)[C@H](NC(=O)[C@H](CC1CCCCC1)NC(=O)c1cnccn1)C(N)=O`, the EC50 is above 100 µM.

In the case of `CC[C@H](C)[C@H](NC(=O)[C@H](CC1CCCCC1)NC(=O)c1coc(C)n1)C(N)=O`, the EC50 was above 100 µM.

The target of the next assay is Proteinase-activated receptor 2 (Homo sapiens) (UniProt P55085). The assay is described as follows: Agonist activity at PAR2 receptor in human HT-29 cells assessed as induction of intracellular calcium release at 1 uM relative to SLIGRLI-NH2. Type of assay: functional, cell-based.
Conditions: not given
The gist of the method:
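HT29 cells, Fluo-3 AM loaded, in HBSS/HEPES/probenecid buffer pH 7.4 with 2% DMSO final. Each agonist given once at 1 μM. Fluorescence (ex 495/em 520 nm) was read over 60 s after addition, and iCa2+ release was compared with SLIGRLI-NH2.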
With `CC[C@H](C)[C@H](NC(=O)[C@H](CC1CCCCC1)NC(=O)c1ccno1)C(=O)NCCCCCN`, the Activity is 60%.

Regarding `CC[C@H](C)[C@H](NC(=O)[C@H](CC1CCCCC1)NC(=O)c1ccno1)C(=O)NCCCCC(=O)N1CCC(CN)CC1`, the Activity stood at 181%.

As to `CC[C@H](C)[C@H](NC(=O)[C@H](CC1CCCCC1)NC(=O)c1ccno1)C(=O)NCCCCC(=O)NCc1cccnc1`, the Activity turned out to be 130%.

On to `CC[C@H](C)[C@H](NC(=O)[C@H](CC1CCCCC1)NC(=O)c1ccno1)C(=O)NCCC(=O)N1CCC(CN)CC1`, for which the Activity was found to be 97%.

Consider `CC[C@H](C)[C@H](NC(=O)[C@H](CC1CCCCC1)NC(=O)c1ccno1)C(=O)NCCCCC(=O)Nc1ccc(CCN)cc1`, for which the Activity was 142%.

As to `CC[C@H](C)[C@H](NC(=O)[C@H](CC1CCCCC1)NC(=O)c1ccno1)C(=O)NCCCN`, the Activity was determined as 57%.

`CC[C@H](C)[C@H](NC(=O)[C@H](CC1CCCCC1)NC(=O)c1ccno1)C(=O)NCCC(=O)Nc1ccc(CCN)cc1`: the Activity is 130%.

Take `CC[C@H](C)C(NC(=O)[C@H](CC1CCCCC1)NC(=O)c1ccno1)C(=O)NCCC(=O)NCc1cccnc1` (single isomer, unassigned): the Activity amounted to 122%.
